# Source: ChEMBL document CHEMBL1125226, “Antineoplastic activity of didemnin congeners: nordidemnin and modified chain analogues” (1991)
# Columns and labels:
# Assay type in all cases: functional, Mus musculus
# B16 [1] = assay: Antitumor activity against B16 melanoma from B6 D2 F1 female mice(T/C) as median survival time of treated mice (T) over that of control mice (C) at a dose of 0.50 mg/kg/day (repeated ip injections, day 1-9); details: route intraperitoneal
# Outline: (§1)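 B16 melanoma homogenate (1 g tumor in 9 mL 0.9% saline), 0.5 mL implanted ip on day 0 in B6D2F1 female mice (C57BL/6 ♀ × DBA/2 ♂). Treatment ip once daily from day 1 to day 9. Toxicity scored as survivors on day 5. Median survival recorded and T/C computed as treated/control median survival, ≥125% significant.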
# P388 [2] = assay: Antitumor activity against P388 Leukemia from CDF1 female mice evaluated as Median survival time of treated mice at a dose of 0.12 mg/kg/day
# Outline: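 CDF1 female mice (BALB/c ♀ × DBA/2 ♂) given 10⁶ P388 cells ip on day 0. Drug in 2% methanol given ip on days 1, 5 and 9, 10 mice per group and more controls. Toxicity is survivors on day 5, with weight change between days 1 and 5. Mortality followed 30 days. T/C% is treated over control median survival (NCI method), significant at ≥125%.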
# B16 [3] = assay: Antitumor activity against B16 melanoma from B6 D2 F1 female mice evaluated as average weight change of animals between day 1 and day 5 after tumor implementation at a dose of 0.50 mg/kg/day
# Outline: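 B16 melanoma in B6D2F1 female mice: 0.5 mL of tumor homogenate (1 g in 9 mL 0.9% saline) was given ip on day 0. Ip dosing was on days 1, 5 and 9. The readout was the average body weight change between day 1 and day 5 after tumor implantation.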
# B16 [4] = assay: Antitumor activity against B16 melanoma from B6 D2 F1 female mice(T/C) as median survival time of treated mice (T) over that of control mice (C) at a dose of 0.06 mg/kg/day (repeated ip injections, day 1-9); details: route intraperitoneal; outline: as §1
# P388 [5] = assay: Average weight change of animals between day 1 and day 5 after tumor implementation at a dose of 0.25 mg/kg/day
# Outline: (§2)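 P388 leukemia: CDF1 female mice were inoculated ip with 10⁶ cells on day 0. Treatment in 2% methanol was given ip on days 1, 5 and 9, with 10 mice per group and a larger control group. Body weight was recorded on days 1 and 5 post-implant, and the average change was reported.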
# P388 [6] = assay: Average weight change of animals between day 1 and day 5 after tumor implementation at a dose of 0.06 mg/kg/day; outline: as §2
smiles,measurement,setting,value
COc1ccc(C[C@H]2C(=O)O[C@H](C)[C@H](NC(=O)[C@@H](CC(C)C)N(C)C(=O)C3CCCN3C(=O)[C@@H](C)O)C(=O)NC(C(C)C)[C@H](O)CC(=O)O[C@@H](C(C)C)C(=O)[C@H](C)C(=O)N[C@@H](CC(C)C)C(=O)N3CCC[C@H]3C(=O)N2C)cc1 (stereo partly specified) [NORDIDEMNIN],T/C,B16 [1],52%
same,"median survival time, days",P388 [2],14.7
same,Body weight change,B16 [3],-0.9 g
same,T/C,B16 [4],146%
same,Body weight change,P388 [5],-0.7 g
same,Body weight change,P388 [6],0.2 g
